Source: ChEMBL document CHEMBL5331127, “Discovery of ARD-2051 as a Potent and Orally Efficacious Proteolysis Targeting Chimera (PROTAC) Degrader of Androgen Receptor for the Treatment of Advanced Prostate Cancer” (J Med Chem, 2023)

Experiments:
[1] = target: T1, Androgen receptor (Homo sapiens, UniProt P10275); assay: Displacement of Fluormone AL Green from androgen receptor LBD (unknown origin) incubated for 4 hrs by fluorescence polarization assay
T1 sequence (P10275 whole entry): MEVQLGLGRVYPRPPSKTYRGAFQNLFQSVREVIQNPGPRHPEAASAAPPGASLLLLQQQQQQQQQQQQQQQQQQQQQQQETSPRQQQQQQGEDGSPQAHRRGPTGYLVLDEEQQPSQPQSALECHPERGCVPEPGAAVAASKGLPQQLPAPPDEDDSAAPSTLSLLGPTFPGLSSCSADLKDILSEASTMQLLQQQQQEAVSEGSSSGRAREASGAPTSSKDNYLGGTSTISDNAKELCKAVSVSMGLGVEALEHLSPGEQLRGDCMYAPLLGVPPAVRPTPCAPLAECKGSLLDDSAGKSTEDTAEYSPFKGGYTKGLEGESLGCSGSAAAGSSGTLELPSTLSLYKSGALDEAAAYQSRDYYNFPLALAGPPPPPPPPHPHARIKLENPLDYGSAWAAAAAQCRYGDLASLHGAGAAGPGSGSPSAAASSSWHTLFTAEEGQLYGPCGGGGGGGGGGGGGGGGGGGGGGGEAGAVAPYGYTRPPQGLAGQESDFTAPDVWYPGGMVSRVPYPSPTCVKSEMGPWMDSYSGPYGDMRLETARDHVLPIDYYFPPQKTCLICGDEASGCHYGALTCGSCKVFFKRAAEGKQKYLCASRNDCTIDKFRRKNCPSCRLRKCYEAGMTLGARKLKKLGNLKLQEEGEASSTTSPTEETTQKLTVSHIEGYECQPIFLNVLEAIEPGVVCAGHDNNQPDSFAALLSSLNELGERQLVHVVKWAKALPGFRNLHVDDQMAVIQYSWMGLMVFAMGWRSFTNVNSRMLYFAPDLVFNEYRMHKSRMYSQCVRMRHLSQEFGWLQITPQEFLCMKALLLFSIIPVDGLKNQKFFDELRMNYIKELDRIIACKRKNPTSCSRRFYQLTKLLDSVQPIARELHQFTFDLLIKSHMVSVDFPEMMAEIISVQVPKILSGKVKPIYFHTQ

[2] = target: T2, Androgen receptor (Homo sapiens) (UniProt P10275); assay: Displacement of Fluormone AL Green from androgen receptor LBD (unknown origin) at 1 uM incubated for 4 hrs by fluorescence polarization assay relative to control
T2 sequence (whole entry): T1 sequence (P10275 whole entry)

[3] = Drug concentration in ICR mouse plasma at 10 mg/kg, po measured after 6 hrs; type: ADME, organism-based
In short: (§1)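 Mice given a single 10 mg/kg dose by oral gavage, 3 mice per time point. Plasma drug levels measured at 1, 3, 6 and 24 h; mean ± SD reported.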

[4] = system: VCaP; assay: Growth inhibition in human VCaP cells incubated for 4 days by WST-8 assay relative to control; type: functional; conditions: time 4 day
In short: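 VCaP prostate cancer cells (ATCC) were maintained in DMEM with Glutamax plus 10% fetal bovine serum at 37 °C, humidified 5% CO2. They were exposed to compound for 4 days, and viability was then read by WST-8 colorimetric assay following the kit instructions.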

[5] = system: LNCaP; assay: Growth inhibition in human LNCaP cells incubated for 4 days by WST-8 assay relative to control; type: functional; conditions: time 4 day
In short: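 LNCaP cells grown in RPMI 1640 with 10% FBS, treated for 4 days. Viability read by WST-8 assay.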

[6] = Drug concentration in ICR mouse plasma at 10 mg/kg, po measured after 3 hrs; type: ADME, organism-based; in short: as §1
[7] = Drug concentration in ICR mouse plasma at 10 mg/kg, po measured after 1 hr; type: ADME, organism-based; in short: as §1
[8] = Drug concentration in ICR mouse plasma at 10 mg/kg, po measured after 24 hrs; type: ADME, organism-based; in short: as §1

## CN1CCN(c2ccc(C(=O)N3CCC4(CC3)CCN(c3ccc(C#N)c(Cl)c3)C4)cc2)CC1
[1]
  IC50: 800 nM

## CN1CCN(C(=O)c2ccc(N3CCC4(CC3)CCN(c3ccc(C#N)c(Cl)c3)C4)cc2)CC1
[1]
  IC50: 78 nM

## N#Cc1ccc(N2CCC3(CCN(c4ccccc4)CC3)C2)cc1Cl
[2]
  inhibition: 30%
[1]
  IC50: > 1000 nM

## N#Cc1ccc(N2CCC3(CCN(C(=O)c4ccccc4)CC3)C2)cc1Cl
[1]
  IC50: 1700 nM

## N#Cc1ccc(O[C@H]2CC[C@H](NC(=O)c3ccc(N4CCC(CN5CCN(c6cc7c(cc6F)C(=O)N(C6CCC(=O)NC6=O)C7=O)CC5)CC4)nn3)CC2)cc1Cl (stereo partly specified) [BAVDEGALUTAMIDE]
[3]
  concentration at 6 h: 110 ng/mL
[4]
  Imax: 88%
[5]
  Imax: 90%
[6]
  concentration at 3 h: 124 ng/mL
[7]
  concentration at 1 h: 55 ng/mL
[8]
  concentration at 24 h: 70 ng/mL
